Test results published in ChEMBL document CHEMBL4130436, “Meroterpenoids from a Medicinal Fungus Antrodia cinnamomea” (2017).

Assays:
[1] = tested on: A549; assay: Growth inhibition of human A549 cells after 48 hrs by SRB assay; type: functional; details: A549, 48 h
Summary of the method: (§1)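 Cells (from ATCC) grown in RPMI-1640 with 10% FBS and penicillin/streptomycin/amphotericin B, 37 °C, 5% CO2. Seeded overnight, then exposed to various compound concentrations for 48 h. A time-zero plate fixed with 10% TCA at dosing. After treatment, cells fixed with 10% TCA, stained with 0.4% SRB in 1% acetic acid, lysed in 10 mM Trizma base, A515 read. GI50 = concentration giving 50% reduction of the control protein increase.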

[2] = tested on: PC-3; assay: Growth inhibition of human PC3 cells after 48 hrs by SRB assay; type: functional; details: PC-3, 48 h; summary of the method: as §1

Row | Structure (SMILES) | GI50 [1] [µM] | GI50 [2] [µM]
1 | COC1=C(OC)[C@H](O)[C@H](C/C=C(\C)CC/C=C(\C)C/C=C/C(C)(C)O)[C@@H](C)C1=O | 23.8 | > 30
2 | COc1cc2c(c(C)c1O)C=C[C@](C)(CC/C=C(\C)CCC=C(C)C)O2 | > 30 | > 30
3 | COC1=C[C@H](O)[C@H](C/C=C(\C)CC/C=C(\C)C[C@@H]2C[C@@H](C)C(=O)O2)[C@@H](C)C1=O | > 30 | > 30
4 | COC1=C[C@H](O)[C@H](C/C=C(\C)CC/C=C(\C)C[C@H](O)/C=C(\C)CO)[C@@H](C)C1=O | > 30 | > 30
5 | COC1=C(OC)[C@H](OC(C)=O)[C@H](C/C=C(\C)CC/C=C(\C)C[C@H](O)/C=C(\C)C(=O)O)[C@@H](C)C1=O | > 30 | > 30
6 | COC1=C(OC)[C@H](OC(C)=O)[C@H](C/C=C(\C)CC/C=C(\C)C[C@H](O)/C=C(\C)CO)[C@@H](C)C1=O | 29 | > 30
7 | COC1=C(OC)[C@H](OC(C)=O)[C@H](C/C=C(\C)CC/C=C(\C)C[C@@H]2C[C@@H](C)C(=O)O2)[C@@H](C)C1=O | 11.3 | > 30
8 | COC1=C[C@H](O)[C@H](C/C=C(\C)CC/C=C(\C)CCC=C(C)C)[C@@H](C)C1=O | 16.4 | > 30
9 | COC1=C(OC)[C@H](O)[C@H](C/C=C(\C)CC/C=C(\C)CCCC(C)CO)[C@@H](C)C1=O (stereo not given in full) | 7.1 | > 30
10 | COC1=C(OC)C(=O)C(C/C=C(\C)CC/C=C(\C)CCC=C(C)C)=C(C)C1=O | > 30 | > 30
11 | COC1=C(O)[C@H](O)[C@H](C/C=C(\C)CC/C=C(\C)C[C@H](O)/C=C(\C)CO)[C@@H](C)C1=O | > 30 | > 30
12 | COC1=C(OC)[C@H](O)[C@H](C/C=C(\C)CC/C=C(\C)C[C@H](O)C=C(C)C)[C@@H](C)C1=O | 9.6 | > 30
13 | COC1=C(OC)[C@H](O)[C@H](C/C=C(\C)CC/C=C(\C)C[C@@H]2C[C@@H](C)C(=O)O2)[C@@H](C)C1=O | 14.1 | > 30
14 | COC1=C(OC)C(=O)C(C/C=C(\C)CC/C=C(\C)C[C@H](O)C=C(C)C)=C(C)C1=O | > 30 | > 30
15 | COC1=CC(=O)C(C/C=C(\C)CC/C=C(\C)CCC=C(C)C)=C(C)C1=O | > 30 | > 30
16 | COC1=C(OC)[C@H](O)[C@H](C/C=C(\C)CC/C=C(\C)CC/C=C(\C)CO)[C@@H](C)C1=O | 8.2 | > 30
17 | COC1=C(OC)[C@H](O)[C@H](C/C=C(\C)CC/C=C(\C)C[C@H](O)/C=C(\C)CO)[C@@H](C)C1=O | 12 | > 30
18 | COC1=C(OC)[C@H](OC(C)=O)[C@H](C/C=C(\C)CC/C=C(\C)C[C@H](O)C=C(C)C)[C@@H](C)C1=O | 20.7 | > 30
19 | COC1=C(OC)[C@H](O)[C@H](C/C=C(\C)CC/C=C(\C)CCC=C(C)C)[C@@H](C)C1=O [ANTROQUINONOL] | 5.7 | 13.5
20 | O=c1[nH]cc(F)c(=O)[nH]1 [FLUOROURACIL] | 4.2 | 11.7
